# Results pooled from the literature.
# Lines come from different studies, so protocols differ.
# Medium: plasma
SMILES,test system,setting,half-life [h]
Cn1cc(-c2ccc(S(=O)(=O)[C@@H]3C[C@@H](C(=O)NC4(C#N)CC4)N(C(=O)C4(C(F)(F)F)CC4)C3)c(C(F)(F)F)c2)cn1,human,"oral, 3 mg, single dose, fasted, healthy volunteers",5.69
CO[C@@H]1[C@H](OC(=O)N2CC(CCN3CCOCC3)C2)CC[C@]2(CO2)[C@H]1[C@@]1(C)O[C@@H]1CC=C(C)C,human,"subcutaneous, 3.6 mg, single dose, healthy volunteers",0.47
CC(C)n1cc(C#N)c2cc(-n3cc(C(=O)O)cn3)ccc21,human,"oral, 10 mg, single dose, fasted, healthy volunteers",5.1
c1cnc2ccc(Nc3nc(NC4CC4)c4nc[nH]c4n3)cc2c1,human,"oral, 50 mg/m², patients",2
CC(C)(O)c1ccccc1-c1ccc2[nH]c(/C=C/c3ccc(C(F)(F)F)cc3)nc2c1,male human,"oral, 120 mg, single dose, fasted, healthy volunteers",63
COc1cc(C(=O)NC2CCN(C)CC2)c(F)cc1Nc1ncc(C(F)(F)F)c(Oc2cccc3c2C(=O)N(C)C3)n1,human,"oral, 100 mg, multiple doses, once daily, patients",18.9
C[C@@H](Nc1cc(F)cc(F)c1)c1cc(C(=O)N(C)C)cc2c(=O)cc(N3CCOCC3)oc12,human,"oral, 240 mg, single dose, patients",6.23
CC(C)(Sc1ccncc1-c1ccc(C#N)c2ccccc12)C(=O)O,male human,"oral, 40 mg, single dose, fasted, healthy volunteers",9.51
COCCOc1cnc2ccn([C@H](C)c3nnc4c(F)cc(-c5cnn(C)c5)cn34)c(=O)c2c1,human,"oral, 100 mg, multiple doses, once daily, patients",9.1
CO[C@H]1CC[C@H](N2C(=O)CNc3ncc(-c4ccc(C(C)(C)O)nc4)nc32)CC1,human,"oral, 45 mg, patients",4.86
COc1ccc([C@@H]2CN(C(=O)[C@@H](O)CO)C[C@@]2(C)[C@@H](C)O)cc1OC1CN(c2ccc(C)cn2)C1,human,"oral, 40 mg, single dose, healthy volunteers",12.1
